PP5 primary: PP5 (human) phosphatase inhibition. purified PP5c, OMFP substrate fluorescence. inhibition, % at 6.7 µM. 320,000 tested, 0.18% active. P53041;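 active means inhibition above the campaign's mean inhibition across all tested compounds plus 3 SD, cut at about 9.5% in these data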
PP1 counter: counter-screen for PP5 inhibitors: inhibitors of human PP1-alpha; P62136; purified PP1alpha, OMFP fluorescence; inhibition, % at 6.7 µM; 320,000 tested, 0.9% active;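 active means inhibition above the mean inhibition of all tested compounds plus 3 SD, computed separately for each screening campaign, cut at about 15% in these data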
PKD1 inh: inhibitors of human PKD1 kinase | PKD1 kinase fluorescence polarization assay | inhibition, % (no concentration beside the values) | 200,000 tested, 0.056% active; in the data active means inhibition above about 50%
p97 ATPase inh: inhibitors of human p97 ATPase | AID 1481 | inhibition, % at 8 µM | P55072 | 220,000 tested, 0.42% active | recombinant p97 ATPase, Kinase-Glo ATP luminescence, 3 h; in the data active means inhibition above about 15%
RBBP9 inhibitor: inhibitors of human serine hydrolase RBBP9; inhibition, % at 7.94 µM; 220,000 tested, 0.2% active; O75884; AID 1515; recombinant RBBP9, FP-Rh probe fluorescence polarization;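 active means inhibition above the campaign mean of all tested compounds plus 3 SD, cut at about 14% in these data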
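Assay system: recombinant human RBBP9; Reagent: Serine-hydrolase probe FP-Rh, 375 nM pre-mixing; Doses: 7.94 µM single dose, 0.794% DMSO; Incubation: 30 min then 45 min, 25 °C; Detection: fluorescence polarization (mP), excitation 525 nm, emission 598 nm; Evaluation: percent inhibition from mP, scaled between DMSO and no-protein wells.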
Hsp70 activator: switches on Hsp70 transcription. activation, % at 10 µM. HeLa Hsp70 promoter luciferase reporter, luminescence; scaled: vehicle 0, proteasome-inhibitor control 100%. 200,000 tested, 0.04% active. AID 1203;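 active means activation above the mean across all tested compounds plus 3 SD, cutoff set per campaign, cut at about 5.5% in these data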
A number is an active result; i = inactive; nt = no result given. Compounds with a hit are over-represented: about 1.5% of the library has one in this group of screens.

SMILES	PP5 primary	PP1 counter	PKD1 inh	p97 ATPase inh	RBBP9 inhibitor	Hsp70 activator
O=C1CC(c2ccco2)Cc2nc(N3CCc4ccccc4C3)ncc21 (stereo unspecified)	i	17	i	i	i	i
NNC(=O)c1oc2nc(-c3cccs3)cc(-c3ccco3)c2c1N	i	i	nt	nt	nt	nt
Cc1cc(C)cc(NC(=S)N(Cc2ccc(Cl)cc2)Cc2ccc(C(=O)O)cc2)c1	i	i	i	i	i	i
O=C(CN(Cc1ccccc1F)C(=O)c1csnn1)NCc1ccc2c(c1)OCO2	i	i	nt	nt	nt	nt
CC(C)(C)OC(=O)COc1cc(OCC(=O)OC(C)(C)C)c2c(=O)cc(-c3ccccc3)oc2c1	i	17	i	i	i	i
C/C(=N\NC(=O)c1ccccc1O)c1ccc(Br)s1	i	i	i	i	i	i
c1ccc(Oc2nnc(-c3cccs3)c3ccccc23)cc1	i	16	i	i	i	i
CNC(=O)c1ccc(NC(=O)C2CCN(S(=O)(=O)c3cccc(C(F)(F)F)c3)CC2)cc1	i	i	nt	nt	nt	nt
CNC(=O)C(=O)Nc1cc2c3c(c1)CCN3C(=O)CC2	i	i	nt	nt	nt	nt
O=C(NC1CCCCCCC1)c1ccc(Br)o1	i	i	nt	nt	nt	nt
c1ccc(SCCN2CCN(c3ccccc3)CC2)cc1	i	i	nt	nt	nt	nt
COC/C=C/C1=CC2=CC(=O)C(C)(OC(=O)c3cnc4ccccc4n3)C(=O)C2=CN1c1ccc(OC)cc1 (stereo unspecified)	i	18	nt	nt	nt	nt
CN(Cc1cccs1)S(=O)(=O)c1ccc(Cl)cc1F	i	i	nt	nt	nt	nt
O=C(Nc1ccc2c(c1)OCO2)Nc1ccc2c(c1)OCO2	i	i	i	i	i	i
CN(C)C(CNC(=O)c1ccc(NC(=O)CC#N)cc1)c1ccccc1 (stereo unspecified)	i	i	i	i	i	i
Nc1cc(OC(=O)c2cccs2)nn1S(=O)(=O)c1ccccc1	i	15	i	i	i	i
CNCc1ccccc1Sc1cccc(O)c1	i	i	i	i	i	i
COCCN(CCOC)S(=O)(=O)c1ccc(C(=O)Nc2nnc(C3CC3)o2)cc1	i	i	i	i	i	i
CC(=O)Oc1ccc(-c2cc3ccc(OC(C)=O)cc3oc2=O)cc1	i	i	nt	nt	nt	nt
COCCN1C(=O)C(O)=C(C(=O)c2ccco2)C1c1cccc(Oc2ccccc2)c1 (stereo unspecified)	i	25	i	i	i	i
O=C(CN1c2ccccc2Sc2ccccc21)NNC(=S)Nc1ccc(Cl)cc1Cl	i	20	i	i	i	i
C#CCOCCOCCOCCNc1nc(N2CCN(C(=O)[C@H](Cc3cc4ccccc4[nH]3)n3cc([C@@H](N)C(C)CC)nn3)CC2)nc(N2CCN(C(=O)[C@H](Cc3cc4ccccc4[nH]3)n3cc([C@@H](N)CC(C)C)nn3)CC2)n1 (stereo partly specified)	i	19	i	i	i	i
N=C(N)SCc1ccc(Cl)cc1Cl	i	15	i	i	i	i
O=C(Nc1ccccc1)Nc1cccc(NC(=O)Nc2ccccc2)c1F	i	16	nt	nt	nt	nt
O=C(CN1CCN(c2nc(-c3ccc(Cl)cc3)cs2)CC1)NCc1ccco1	i	16	i	i	i	i
SMILES	PP5 primary	PP1 counter	PKD1 inh	p97 ATPase inh	RBBP9 inhibitor	Hsp70 activator
COc1ccc(NS(=O)(=O)c2cccc(C(=O)N/N=C/c3ccc4c(c3)OCCO4)c2)cc1	i	17	i	i	i	i
COc1ccc(C(=O)N2CCC(C(=O)O)CC2)c2ccccc12	i	i	nt	nt	nt	nt
O=C(CSc1cn(Cc2ccccc2)c2ccccc12)Nc1nccs1	i	16	i	i	i	i
O=C(O)C1=CC(=C(c2ccc(O)c(C(=O)O)c2)c2ccc(O)c(C(=O)O)c2)C=CC1=O	i	82	nt	nt	nt	nt
Cc1sc(NC(=O)c2sc3nc4c(C)cccc4cc3c2N)c(C#N)c1C	i	17	i	i	i	i
O=C(Nn1cnc2ccccc2c1=O)c1ccc(Cl)c([N+](=O)[O-])c1	i	i	nt	nt	nt	nt
O=C(Nc1cc(Sc2ccccn2)cc([N+](=O)[O-])c1)c1ccc([N+](=O)[O-])cc1	i	16	i	i	i	i
Cc1ccc(C)c(C(=O)NC(C)CCc2ccccc2)c1 (stereo unspecified)	i	i	i	i	i	i
COC(=O)N/N=C(\C)c1ccc(-n2ccnc2)cc1	i	i	i	i	i	i
COc1ccc(CNCCC(c2ccc(OC(C)C)cc2)c2ccccc2OC)cc1 (stereo unspecified)	i	i	nt	nt	nt	nt
